In ChEMBL document CHEMBL1123131, “Examination of a series of 8-[3-[bis(4-fluorophenyl)amino]propyl]-1-aryl-1,3,8- triazaspiro[4.5]decan-4-ones as potential antipsychotic agents” (J Med Chem, 1985):

Columns and labels:
Mus musculus = assay: Antipsychotic activity using locomotor activity (LMA)-inverted screen test in mice (i.p. admin.); format: functional; conditions: ip, read-out: MED
Outline: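 Unfasted male Swiss-Webster mice, 20–30 g, nine per dose; ip 1 h before testing in 0.2% methocel, 10 mL/kg; 10, 30, 100 mg/kg, three replicates. Inverted-screen falloff over 60 s, then photocell locomotion for 60 min versus vehicle. MED = lowest dose giving >60% locomotor inhibition with <60% falloff.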

Rattus norvegicus [1] = species: Rattus norvegicus; assay: Activity against the suppression of high base line self stimulation with electrodes in the medial forebrain of the posterior hypothalamus of male hooded rats (Peroral admin.); format: functional; conditions: po
Outline: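 Male hooded rats with electrodes in the medial forebrain bundle of the posterior hypothalamus; rapid high base-line self-stimulation rates served as base lines. Oral dosing, behaviour recorded continuously on cumulative recorders. Active if base-line rate was reduced by 50% for 1.5 h or more. Four rats per dose; ED50 by computer analysis (linear regression from doses bracketing the ED50).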

[2] = Minimal effective dose required for signs of EPS in cebus monkeys; format: functional; conditions: read-out: MED
Rattus norvegicus [3] = species: Rattus norvegicus; assay: The compound was tested for its ability to induced catalepsy in rats; format: functional
Outline: (§1)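 Fasted male Long-Evans hooded rats, 180–220 g, used once; oral intubation, suspended in 0.2% methylcellulose if insoluble. At least three doses, eight rats per dose. Forepaws placed on a horizontal rod 11.5 cm high, read every 30 min for 1 h then hourly to 6 h, 24 h if needed. Partial scores summed; ED50 by nonlinear regression.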

[4] = The compound was tested for its ability to induced catalepsy in squirrel monkeys; format: functional
Outline: (§2)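 Adult squirrel monkeys, 600–1000 g, fasted overnight, oral dosing with at least 1 week between dosings. Observed hourly for at least 6 h and at 24 h. Four animals per dose, at least three doses; ED50 by nonlinear regression for quantal data.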

Rattus norvegicus [5] = species: Rattus norvegicus; assay: The compound was tested for inhibition of sidman avoidance in rat; format: functional
Outline: (§3)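 Mature male Long-Evans rats or squirrel monkeys trained on a modified Sidman avoidance lever schedule with 0.5-s shock; 6-h sessions, given orally. Response expressed as % inhibition of nondrug avoidance responding, each animal its own control. At least three doses, four animals each, sessions at least 1 week apart; ED50 by nonlinear regression.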

[6] = The compound was tested for inhibition of sidman avoidance in squirrel monkeys; format: functional; outline: as §3
Rattus norvegicus [7] = assay: The compound was tested (after peroral administration) for its ability to induce catalepsy in rats; format: functional; conditions: po; outline: as §1
[8] = The compound was (after peroral administration) tested for inhibition of sidman avoidance in squirrel monkeys; format: functional; conditions: po; outline: as §3
Rattus norvegicus [9] = assay: The compound was tested (after peroral administration) for inhibition of sidman avoidance in rat; format: functional; conditions: po; outline: as §3
[10] = target: Muscarinic acetylcholine receptor; assay: The compound was tested for inhibition of [3H]QNB binding to Muscarinic acetylcholine receptor; format: protein assay
[11] = The compound was tested (after peroral administration) for its ability to induced catalepsy in squirrel monkeys; format: functional; conditions: po; outline: as §2
[12] = target: T1, Adrenergic receptor alpha-1 (Rattus norvegicus, UniProt P15823+P23944+P43140)
T1 sequence (P15823 whole entry): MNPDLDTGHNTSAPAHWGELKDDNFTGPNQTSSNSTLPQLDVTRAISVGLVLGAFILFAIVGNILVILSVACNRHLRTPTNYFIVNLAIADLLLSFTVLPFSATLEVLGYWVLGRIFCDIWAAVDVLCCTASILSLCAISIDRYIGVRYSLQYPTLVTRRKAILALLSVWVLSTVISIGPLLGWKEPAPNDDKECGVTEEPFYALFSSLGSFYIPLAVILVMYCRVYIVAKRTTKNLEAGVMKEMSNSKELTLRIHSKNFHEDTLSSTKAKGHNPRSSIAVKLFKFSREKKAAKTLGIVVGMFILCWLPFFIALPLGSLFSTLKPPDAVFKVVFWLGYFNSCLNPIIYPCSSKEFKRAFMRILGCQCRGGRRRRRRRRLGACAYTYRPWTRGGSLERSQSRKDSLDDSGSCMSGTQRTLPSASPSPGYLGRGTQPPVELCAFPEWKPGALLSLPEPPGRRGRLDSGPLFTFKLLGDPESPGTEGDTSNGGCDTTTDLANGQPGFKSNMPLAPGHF
T1 sequence (P23944 whole entry): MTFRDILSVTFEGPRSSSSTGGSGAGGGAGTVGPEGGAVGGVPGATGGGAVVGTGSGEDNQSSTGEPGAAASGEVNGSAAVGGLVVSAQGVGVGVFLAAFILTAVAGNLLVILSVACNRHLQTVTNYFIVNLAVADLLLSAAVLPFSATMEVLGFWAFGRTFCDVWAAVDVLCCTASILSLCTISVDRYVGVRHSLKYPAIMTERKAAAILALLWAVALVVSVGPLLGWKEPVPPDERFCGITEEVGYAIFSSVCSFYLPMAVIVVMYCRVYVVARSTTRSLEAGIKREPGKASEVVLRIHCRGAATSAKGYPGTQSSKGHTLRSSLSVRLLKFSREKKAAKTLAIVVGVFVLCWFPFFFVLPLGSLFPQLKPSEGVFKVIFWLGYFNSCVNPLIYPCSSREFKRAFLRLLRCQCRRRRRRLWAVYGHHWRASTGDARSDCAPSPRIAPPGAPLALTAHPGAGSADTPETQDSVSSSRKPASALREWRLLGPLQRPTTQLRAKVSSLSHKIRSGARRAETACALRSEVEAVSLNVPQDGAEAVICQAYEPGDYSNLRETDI
T1 sequence (P43140 whole entry): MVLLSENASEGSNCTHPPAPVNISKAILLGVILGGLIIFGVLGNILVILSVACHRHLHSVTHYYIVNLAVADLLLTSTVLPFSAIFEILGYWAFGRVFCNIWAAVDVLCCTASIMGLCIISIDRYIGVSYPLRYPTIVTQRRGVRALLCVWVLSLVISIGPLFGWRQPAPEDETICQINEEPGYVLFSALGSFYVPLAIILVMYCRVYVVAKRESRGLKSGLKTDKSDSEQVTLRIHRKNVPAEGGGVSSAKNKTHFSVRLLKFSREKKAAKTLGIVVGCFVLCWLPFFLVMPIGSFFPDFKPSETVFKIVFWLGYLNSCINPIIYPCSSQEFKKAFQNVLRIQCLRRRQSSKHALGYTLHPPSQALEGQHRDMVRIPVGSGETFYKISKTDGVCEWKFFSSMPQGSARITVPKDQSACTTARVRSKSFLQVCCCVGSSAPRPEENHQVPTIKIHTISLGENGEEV

[13] = Minimal effective dose (after peroral administration) required for signs of EPS in cebus monkeys; format: functional; conditions: po; read-out: MED

SMILES | minimal effective dose (Mus musculus) | ED50 (Rattus norvegicus [1]) | ED50 (Rattus norvegicus [7]) | also measured
O=C1NCN(c2ccc(Cl)cc2)C12CCN(CCCN(c1ccc(F)cc1)c1ccc(F)cc1)CC2 | 30 mg/kg | 2 mg/kg | – | –
CN1CCN(C2=Nc3cc(Cl)ccc3Nc3ccccc32)CC1 [CLOZAPINE] | 10 mg/kg | – | – | minimal effective dose [2]: > 30 mg/kg; ED50 (Rattus norvegicus [3]): 133 mg/kg; ED50 [4]: > 50 mg/kg; ED50 (Rattus norvegicus [5]): 14.4 mg/kg; ED50 [6]: 4.1 mg/kg
O=C(CCCN1CCC(O)(c2ccc(Cl)cc2)CC1)c1ccc(F)cc1 [HALOPERIDOL] | 0.3 mg/kg | 0.14 mg/kg | 0.1 mg/kg | minimal effective dose [2]: 0.3 mg/kg; ED50 (Rattus norvegicus [3]): 0.47 mg/kg; ED50 [4]: 2 mg/kg; ED50 (Rattus norvegicus [5]): 0.3 mg/kg; ED50 [6]: 0.26 mg/kg
C=CCN1CN(c2ccccc2)C2(CCN(CCCN(c3ccc(F)cc3)c3ccc(F)cc3)CC2)C1=O | ≤ 10 mg/kg | 1.06 mg/kg | 22 mg/kg | –
COc1ccc(N2CNC(=O)C23CCN(CCCN(c2ccc(F)cc2)c2ccc(F)cc2)CC3)cc1 | 30 mg/kg | > 16 mg/kg | – | –
CN1CN(c2cccc(C(F)(F)F)c2)C2(CCN(CCCN(c3ccc(F)cc3)c3ccc(F)cc3)CC2)C1=O | 30 mg/kg | > 16 mg/kg | – | –
O=C1N(CC2CC2)CN(c2ccccc2)C12CCN(CCCN(c1ccc(F)cc1)c1ccc(F)cc1)CC2 | 30 mg/kg | 8.39 mg/kg | 200 mg/kg | –
O=C1NCN(c2ccccc2F)C12CCN(CCCN(c1ccc(F)cc1)c1ccc(F)cc1)CC2 | – | > 16 mg/kg | – | –
CC(=O)OCN1CN(c2ccccc2)C2(CCN(CCCN(c3ccc(F)cc3)c3ccc(F)cc3)CC2)C1=O | < 10 mg/kg | 1.03 mg/kg | 17 mg/kg | –
CN1CN(c2ccc(F)cc2)C2(CCN(CCCN(c3ccc(F)cc3)c3ccc(F)cc3)CC2)C1=O | ≤ 10 mg/kg | 0.96 mg/kg | 54 mg/kg | –
CC(C)c1ccc(N2CNC(=O)C23CCN(CCCN(c2ccc(F)cc2)c2ccc(F)cc2)CC3)cc1 | > 100 mg/kg | – | – | –
O=C1NCN(c2cccc(C(F)(F)F)c2)C12CCN(CCCN(c1ccc(F)cc1)c1ccc(F)cc1)CC2 | > 100 mg/kg | – | – | –
Cc1ccc(N2CNC(=O)C23CCN(CCCN(c2ccc(F)cc2)c2ccc(F)cc2)CC3)cc1 | ≤ 10 mg/kg | > 16 mg/kg | – | –
CCN(CC)CCN1CN(c2ccccc2)C2(CCN(CCCN(c3ccc(F)cc3)c3ccc(F)cc3)CC2)C1=O | ≤ 10 mg/kg | 5.65 mg/kg | 138 mg/kg | –
CN1CN(c2ccccc2)C2(CCN(CCCN(c3ccc(F)cc3)c3ccc(F)cc3)CC2)C1=O | ≤ 10 mg/kg | 2.84 mg/kg | 33 mg/kg | –
O=C(CCCN1CCC2(CC1)C(=O)NCN2c1ccccc1)c1ccc(F)cc1 [SPIPERONE] | < 10 mg/kg | 1.28 mg/kg | 10.8 mg/kg | –
O=C1NCN(c2ccc(F)cc2)C12CCN(CCCN(c1ccc(F)cc1)c1ccc(F)cc1)CC2 | ≤ 10 mg/kg | 0.55 mg/kg | 4.5 mg/kg | –
O=C1NCN(c2ccccc2)C12CCN(CCCN(c1ccc(F)cc1)c1ccc(F)cc1)CC2 | 5 mg/kg | – | 81 mg/kg | ED50 [8]: 1.7 mg/kg; ED50 (Rattus norvegicus [9]): 2.8 mg/kg; IC50 [10]: > 100 nM; ED50 [11]: 30 mg/kg; IC50 [12]: > 1000 nM; minimal effective dose [13]: 2.5 mg/kg
O=C1N(CO)CN(c2ccccc2)C12CCN(CCCN(c1ccc(F)cc1)c1ccc(F)cc1)CC2 | < 10 mg/kg | 0.89 mg/kg | 11 mg/kg | –
O=C1NCN(c2cccc(F)c2)C12CCN(CCCN(c1ccc(F)cc1)c1ccc(F)cc1)CC2 | 30 mg/kg | 0.78 mg/kg | 4.1 mg/kg | –
O=C1N(COCc2ccccc2)CN(c2ccccc2)C12CCN(CCCN(c1ccc(F)cc1)c1ccc(F)cc1)CC2 | 100 mg/kg | > 16 mg/kg | – | –
O=C1N(Cc2ccccc2)CN(c2ccccc2)C12CCN(CCCN(c1ccc(F)cc1)c1ccc(F)cc1)CC2 | > 100 mg/kg | – | – | –
CN(C)CCCN1CN(c2ccccc2)C2(CCN(CCCN(c3ccc(F)cc3)c3ccc(F)cc3)CC2)C1=O | – | 16 mg/kg | 200 mg/kg | –
